From BindingDB's records for doi:10.1021/acs.jmedchem.6b01066 (University of Copenhagen, 2016)

Biological target: T1, Excitatory amino acid transporter 3 (Homo sapiens, UniProt P43005)
T1 sequence (P43005 whole entry): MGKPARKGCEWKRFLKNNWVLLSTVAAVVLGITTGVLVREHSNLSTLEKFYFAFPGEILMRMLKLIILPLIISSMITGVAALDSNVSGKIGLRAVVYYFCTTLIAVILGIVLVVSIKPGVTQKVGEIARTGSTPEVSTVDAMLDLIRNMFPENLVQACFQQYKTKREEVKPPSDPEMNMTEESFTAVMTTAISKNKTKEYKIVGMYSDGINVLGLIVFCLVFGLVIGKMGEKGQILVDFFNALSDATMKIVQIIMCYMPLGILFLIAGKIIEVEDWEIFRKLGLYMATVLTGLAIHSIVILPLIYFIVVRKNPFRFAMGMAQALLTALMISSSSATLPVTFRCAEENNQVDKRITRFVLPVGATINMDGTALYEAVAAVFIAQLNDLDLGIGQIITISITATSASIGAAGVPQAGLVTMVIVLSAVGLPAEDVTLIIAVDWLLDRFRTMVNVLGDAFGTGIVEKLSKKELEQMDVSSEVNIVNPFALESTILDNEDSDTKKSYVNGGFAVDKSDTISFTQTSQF
Test: Inhibition of [3H]-D-Asp uptake at human EAAT3 expressed in HEK293 cells measured after 3 mins by TopCount method
In short: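 Stably transfected EAAT1-, EAAT2- or EAAT3-HEK293 lines grown in high-glucose GlutaMAX DMEM with 5% dialyzed FBS, penicillin/streptomycin and […]. Cells were seeded and reached confluence in 16−24 h, then washed in uptake buffer (HBSS, 20 mM HEPES, 1 mM CaCl₂, 1 mM MgCl₂, pH 7.4). Uptake ran 3 min at room temperature with 100 nM [³H]-D-aspartate plus test compound at varied concentrations. Two ice-cold washes, then scintillation counting. IC₅₀ from concentration−inhibition curves, n = 3−5.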

## N[C@H](C(=O)O)C(NC(=O)Oc1ccccc1)C(=O)O (stereo partly specified)
  IC50: 316 µM
